From PubChem BioAssay
XBP1 UPR activ: adaptive UPR (XBP1) activation; CHO-XBP1 luciferase reporter, IRE1-XBP1 UPR activation, luminescence; percent of tunicamycin response, DMSO as zero; activation, % at 20 µM; 330,000 tested, 0.33% active;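 active means versus positive control, 20 µM dose yields 30% or more activation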;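 further: 100% = tunicamycin at 10 µg/mL and 0% = DMSO only wells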
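incubation = overnight seeding at 37 °C, 6 h compound treatment at 37 °C | assay system = CHO-XBP1 cells stably carrying IRE1-XBP1-driven luciferase reporter | input = 1000 cells per well | detection = luciferase luminescence | dosing = single point, 20 µM final compound, 1% DMSO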
CHOP inh: inhibitors of CHOP induction in ER stress response; CHO-K1 CHOP-promoter luciferase, tunicamycin-induced, 15-18 h; inhibition, % at 10 µM; 220,000 tested, 3.8% active; AID 2732;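 active means compounds that reduced the stress-induced luciferase reporter signal by more than about 70% of percent inhibition, limit read from the data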;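 further: 0% = tunicamycin plus vehicle and 100% = wells without tunicamycin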
aDG glyco act: alpha-DG glycosylation activation. Pro5-aDG cells, alpha-DG glycosylation AlphaScreen (IIH6); 0% Pro5, 100% B10-LARGE cell signal. activation, % at 10 µM. 360,000 tested, 0.22% active;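 active means activation of at least 8% versus controls, or a plate z-score of at least 8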;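 further: Pro5 are CHO cells carrying HIG-tagged alpha-DG that lacks glycosylation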
UPR CHOP act: apoptotic UPR (CHOP) activation. CHO-CHOP luciferase reporter, luminescence; percent of tunicamycin response over DMSO baseline. activation, % at 10 µM. 330,000 tested, 0.34% active. AID 449763;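 active means at 10 µM dose, activation of 40% or more, normalized to positive control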;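 further: 100% = tunicamycin at 10 µg/mL and 0% = DMSO alone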
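Test system: CHO CHOP reporter cells. Input: 500 CHO-CHOP cells per well. Medium: F12 with 10% FBS. Technique: luciferase luminescence. Measure: percent activation relative to tunicamycin control. Dosing: 10 µM compound, 0.5% DMSO. Timing: 16-18 h cell attachment, then 6 h compound exposure, 37 °C.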
NR3A LBD binder: modulates the human NR3A ligand-binding domain; NR3A LBD differential scanning fluorimetry, Tm shift; 0% = protein alone, 100% = glycine-bound protein; Tm shift relative to glycine control, % at 25 µM; 340,000 tested, 2.5% active; AID 1259313;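 active means melting temperature shift of at least 10% of the positive control shift, at one fixed dose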
MPTP block: permeability transition pore inhibition; 360,000 tested, 1.4% active; inhibition, % at 10 µM; isolated mouse mitochondria, Ca2+ swelling absorbance, 30 min;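 active means inhibition of 50% or more, scaled per plate between neutral and stimulator controls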;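 further: 0% = DMSO wells given calcium and 100% = 1 mM EGTA wells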
UPR XBP1 confirm: confirmation of adaptive unfolded protein response (XBP1) activators | 1,000 tested, 63% active | activation, % at 20 µM | CHO-XBP1 IRE1-XBP1 luciferase reporter, luminescence | AID 485299 | shares compounds with XBP1 UPR activ;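 active means reporter signal at least 30% of the positive control's activation in two or more of four replicate wells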;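 further: plate controls were DMSO negative control for no effect and tunicamycin 10 µg/mL positive control for full effect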
* hit, by the source's call; x = not tested or not shown. A selection: hits, their analogues and other compounds. The true share with any hit is near 5.6%.

SMILES | XBP1 UPR activ | CHOP inh | aDG glyco act | UPR CHOP act | NR3A LBD binder | MPTP block | UPR XBP1 confirm
CC(CC(=O)N(CCC1=CCCCC1)c1c(N)n(Cc2ccccc2)c(=O)[nH]c1=O)c1ccccc1 (stereo not given) | 40* | x | 0 | 6 | 1 | 0 | 16
CC(C)C[C@@H](CN1CCC[C@H]1CN1C(=O)C(=O)NC[C@@H]1Cc1ccccc1)N1C[C@H](Cc2ccc(O)cc2)N(CC2CCCCC2)C(=O)C1=O | x | x | 0 | x | x | -3 | x
CCOc1ccc(N2CC(C(=O)Nc3nnc(CC)s3)CC2=O)cc1 (stereo not given) | 3 | x | 0 | 1 | -1 | -3 | x
CC1Sc2ccc(C(=O)Nc3ccccc3OC(F)F)cc2NC1=O (stereo not given) | -1 | x | 0 | 4 | 4 | -1 | x
COc1c(Cl)cc(Cl)cc1/C=N/NC(=O)c1nnn(-c2nonc2N)c1CN1CCC(C)CC1 | 68* | x | 0 | 7 | 12* | 1 | 91*
COc1ccc(-n2nc3c(N4CCC(C(=O)NCCc5ccccc5C)CC4)nnc(C)c3c2C)cc1 | 50* | x | 2 | 0 | 0 | 0 | 0
CCC1Oc2ccc(C)cc2N(CC(=O)NCCCN2CCOCC2)C1=O (stereo not given) | 1 | x | 0 | 1 | 0 | -1 | x
Cn1c(CNC(=O)CCNC(=O)c2ccccc2F)cc(=O)n(C)c1=O | -7 | x | 0 | 5 | -1 | 1 | x
C#CCn1c(=NC(=O)c2ccc(Br)s2)sc2cccc(OC)c21 | 73* | 50 | 0 | 6 | -27 | 2 | 73*
COc1ccccc1/C=N/NC(=Nc1ccc(C)cc1)c1nc2ccccc2s1 | -5 | -26 | x | -3 | x | x | x
COc1cc(C(=O)OCCc2cc3ccccc3c(=O)o2)cc(OC)c1OC | 0 | x | 1 | 0 | -2 | -1 | x
N#Cc1c(NC(=S)NC(=O)c2ccccc2)sc2c1CCN(CCc1ccccc1)C2 | 1 | 47 | x | 2 | x | x | x
COCCn1c(=O)[nH]c2cc(C(=O)NCCc3ccc(S(N)(=O)=O)cc3)ccc2c1=O | -1 | 7 | 0 | 0 | -1 | -2 | x
COc1cc2nc(SCC(=O)NCc3ccco3)n(Cc3ccc(Cl)cc3)c(=O)c2cc1OC | 35* | 89* | 0 | 18 | -1 | 7 | 1
CCC(C)N(C(=O)CSc1nnc(NC(C)C)s1)C1CCS(=O)(=O)C1 (stereo not given) | 0 | x | 0 | -2 | 2 | 0 | x
O=C(NCc1cccs1)c1ccc(N2CCCCC2)nc1 | 30 | 13 | 0 | 4 | -1 | -1 | 21
Cn1c(Cl)cnc1C1CC(=O)c2cc(Cl)ccc2O1 (stereo not given) | 77* | -37 | -1 | 23 | 1 | -1 | 130*
Cc1csc(SCC(=O)Nc2ccccn2)n1 | -3 | 1 | 0 | 1 | 3 | -5 | x
Cc1ccc(Nc2nc(-c3c(C)nc4ccccn34)cs2)cc1 | 41* | 85* | 1 | 11 | 1 | 23 | 35*
Cc1c(C(=O)Nc2nccs2)oc2ccc(Br)cc12 | 48* | x | 0 | 17 | -1 | 1 | 79*
COc1ccc(CCNC(=O)/C(C#N)=C2\N=C(NC(=O)c3ccco3)c3ccccc32)cc1 | 33* | -22 | 0 | 11 | -6 | 7 | 24
Cc1sc2nc(SCc3ccc(C(=O)O)cc3)n(Cc3ccco3)c(=O)c2c1C | 2 | 4 | 0 | 0 | -1 | 4 | x
O=C(CCNC(=O)c1ccco1)Nc1ccc(OC(F)F)c(Cl)c1 | 9 | x | 0 | 0 | -11 | 0 | x
CC1CN(C(=S)Nc2ccc(F)cc2F)CC(C)O1 (stereo not given) | -4 | x | 0 | 0 | 2 | -2 | x
CCOC(=O)c1c(NC(=O)c2cc3n(n2)C(C(F)(F)F)CC(c2cccs2)N3)sc(C)c1C (stereo not given) | 33* | 59 | 0 | 33 | -11 | 1 | 206*
SMILES | XBP1 UPR activ | CHOP inh | aDG glyco act | UPR CHOP act | NR3A LBD binder | MPTP block | UPR XBP1 confirm
Cc1ccc2nc(N(CCCN(C)C)C(=O)c3ccc(S(=O)(=O)N4CCc5ccccc5C4)cc3)sc2c1 | 93* | x | 1 | 36 | -8 | 2 | 49*
CCC(C)NC(=O)Cc1c(C)c2cc3c(cc2oc1=O)OC(C)(C)CC3 (stereo not given) | -1 | x | 0 | 3 | 1 | 1 | x
O=C(NCC1CC1)c1cccc2c1C(=O)c1ccc(-c3ccc(OC(F)(F)F)cc3)cc1S2(=O)=O | 41* | x | 0 | 20 | -8 | 2 | 42*
C/C(N)=C(/C#N)C(=O)CSc1nc2ccccc2c(=O)n1-c1ccc(C)c(Cl)c1 | -5 | 45 | 0 | -2 | -8 | -3 | x
C/C(Cl)=C\Cn1c(O)c(N=NC(N)=S)c2cc(Br)ccc21 | 84* | -113 | 1 | 5 | -2 | 0 | 120*
Cc1cc(NC(=O)c2cc(-c3ccncc3)nc3c(C)cccc23)no1 | 153* | x | 0 | 8 | -2 | -1 | 184*
CN1CCN(NS(=O)(=O)c2ccc(Cl)cc2)CC1 | -4 | x | 0 | 2 | 2 | 1 | x
COc1ccccc1-c1sc2cc3c(cc2c1-c1ccc(OCCN2CCCCC2)cc1)OCO3 | 35* | x | 4 | 6 | 1 | -2 | 36*
Cc1ccc(NC(=O)c2nc(S(=O)(=O)Cc3ccccc3)ncc2Cl)cc1 | -11 | x | 0 | 1 | 0 | -1 | x
COc1nc(Nc2cccc(F)c2)nc(OC)n1 | 5 | x | 0 | 1 | -1 | 0 | x
COc1ccccc1CNCC(=O)N1CC(=O)Nc2ccccc21 | -6 | 0 | 0 | 0 | 1 | 0 | x
CCC1C(=O)CC(c2ccccc2)NC1c1ccccc1 (stereo not given) | 0 | 18 | 0 | -1 | 0 | 1 | x
COCOc1cc(O)c(C(=O)/C=C/c2ccccc2)c(OCOC)c1 | 40* | x | 0 | 22 | -2 | 0 | 28
CCOc1cc(/C=C2\N=C(SC)SC2=O)cc([N+](=O)[O-])c1OC(C)=O | 0 | 44 | 0 | 1 | 5 | 23 | x
CCN1CCN(c2cc(C)c3cc(NC(=S)N4CCN(c5ccccc5)CC4)ccc3n2)CC1 | 1 | 20 | 0 | 4 | 0 | -1 | x
Cn1cccc1Cc1nnc(SCC(=O)Nc2nc3ccccc3s2)n1CCc1ccccc1 | 30* | 95* | 0 | 5 | -3 | 1 | 13
CN(C)c1ccc(/C=N/NC(=O)c2ccc(NC(=O)c3ccccc3)cc2)cc1 | 189* | 50 | 0 | 5 | 19* | 0 | 83*
Cc1ccc2c(c1)C(c1ccc(N3CCOCC3)cc1)=NNC(c1cccs1)=N2 | 62* | -12 | 0 | -2 | -2 | 1 | 57*
C=CCn1c(=O)c2ccc(C(=O)NCc3ccccc3)cc2n(Cc2ccc(C)cc2)c1=O | 44* | 79* | 0 | 1 | 0 | 0 | 18
Cc1ccc(NC(=O)CCCN2C(=O)/C(=C/C=C/c3ccccc3)SC2=S)cc1 | 0 | 58 | 0 | 0 | 0 | 1 | x
